# Measured values taken from ChEMBL document CHEMBL1153965, “Inhibitors of hepatitis C virus NS3/4A: alpha-ketoamide based macrocyclic inhibitors” (Bioorg Med Chem Lett, 2009).
# What was measured:
# [1] = Cytotoxicity against human HuH7 cells; type: cell-based, Huh-7
# Hepatitis C virus [2] = assay: Antiviral activity against HCV replication infected in human HuH7 cells after 96 hrs by replicon assay in presence of 10% FCS; type: functional, organism-based, Hepacivirus hominis, Huh-7
# Outline: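 Compounds incubated with replicon cells at 37 °C for 96 h in medium containing 10% FCS, with inhibition of replication read out to give EC50.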
# [3] = Inhibition of full length HCV NS3/4A protease by TRF assay; set-up: species or system Hepacivirus hominis
# [4] = AUC (0 to infinity) in Wistar rat plasma at 5 mg/kg, po; type: ADME, organism-based; set-up: time infinity, dose 5 mg/kg, route oral
# Outline: (§1)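 Male Wistar rats dosed orally at 5 mg/kg in PEG 400 vehicle, with plasma exposure measured. Values are geometric means from 3 animals.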
# [5] = Cmax in Wistar rat at 5 mg/kg, po; type: ADME, organism-based; set-up: dose 5 mg/kg, route oral; details: in vivo; outline: as §1
# [6] = Drug level in Wistar rat liver at 5 mg/kg, po after 4 hrs; type: ADME, organism-based; set-up: dose 5 mg/kg, route oral; details: read-out: Drug uptake
# [7] = Oral bioavailability in Wistar rat at 5 mg/kg; type: ADME, organism-based; details: in vivo
# Hepatitis C virus [8] = assay: Antiviral activity against HCV replication infected in human HuH7 cells after 72 hrs by replicon assay in presence of 5% FCS; details: Huh-7, 72 h
# Hepatitis C virus [9] = assay: Antiviral activity against HCV replication infected in human HuH7 cells after 48 hrs by replicon assay in presence of 2% FCS; details: Huh-7, 48 h
SMILES,"EC50 (Hepatitis C virus [2]; Hepatitis C virus, Huh-7, 96 h)",Ki [3],AUC(0-inf) [4],Cmax [5],concentration at 4 h [6],EC50 (Hepatitis C virus [2]; huh-7),bioavailability [7],EC50 (Hepatitis C virus [8]),EC50 (Hepatitis C virus [9]),CC50 [1]
CCC[C@H](NC(=O)[C@@H]1C[C@@H]2CN1C(=O)[C@H](C(C)(C)C)NC(=O)OCCCCCCc1cccc3c1CN(C3)C(=O)O2)C(=O)C(=O)NCc1ccccc1,1320 nM,242 nM,–,–,–,–,–,–,–,> 50000 nM
CCC[C@H](NC(=O)[C@@H]1C[C@@H]2CN1C(=O)[C@H](C(C)(C)C)NC(=O)OCCCCCCc1cccc3c1CN(C3)C(=O)O2)C(=O)C(=O)NC1CCC1,940 nM,140 nM,–,–,–,–,–,–,–,> 50000 nM
CCC[C@H](NC(=O)[C@@H]1C[C@@H]2CN1C(=O)[C@H](C(C)(C)C)NC(=O)OCCCCCCc1cccc3c1CN(C3)C(=O)O2)C(=O)C(=O)NC(C)c1ccccc1 (stereo not given in full),> 500 nM,140 nM,–,–,–,–,–,–,–,> 50000 nM
CCC[C@H](NC(=O)[C@@H]1C[C@@H]2CN1C(=O)[C@H](C(C)(C)C)NC(=O)OCCCCCCc1cccc3c1CN(C3)C(=O)O2)C(=O)C(=O)NCc1ccccn1,790 nM,176 nM,–,–,–,–,–,–,–,> 50000 nM
CCC[C@H](NC(=O)[C@@H]1C[C@@H]2CN1C(=O)[C@H](C(C)(C)C)NC(=O)OCCCCCc1cccc3c1CN(C3)C(=O)O2)C(=O)C(=O)NC1CC1,600 nM,83 nM,–,–,–,–,–,–,–,> 50000 nM
"CCC(C)NC(=O)C(=O)C(CC(F)F)NC(=O)[C@@H]1C[C@@H]2CN1C(=O)[C@H](C(C)(C)C)NC(=O)OCCCCCCc1cccc3c1CN(C3)C(=O)O2 (single isomer, unassigned; diastereomer 1)",> 12500 nM,2400 nM,–,–,–,–,–,–,–,> 50000 nM
"CCC(C)NC(=O)C(=O)C(CC(F)F)NC(=O)[C@@H]1C[C@@H]2CN1C(=O)[C@H](C(C)(C)C)NC(=O)OCCCCCCc1cccc3c1CN(C3)C(=O)O2 (single isomer, unassigned; diastereomer 2)",–,> 2900 nM,–,–,–,> 6250 nM,–,–,–,–
CCC[C@H](NC(=O)[C@@H]1[C@H]2CCC[C@H]2CN1C(=O)[C@@H](NC(=O)[C@@H](NC(=O)c1cnccn1)C1CCCCC1)C(C)(C)C)C(=O)C(=O)NC1CC1 [TELAPREVIR],1600 nM,110 nM,1.54 µM·h,–,810 nM,–,34.8%,–,354 nM,> 50000 nM

# The next molecules have a lower Ki [3] than those just listed; values first:
"EC50 (Hepatitis C virus [2]; Hepatitis C virus, Huh-7, 96 h)",Ki [3],AUC(0-inf) [4],Cmax [5],concentration at 4 h [6],EC50 (Hepatitis C virus [2]; huh-7),bioavailability [7],EC50 (Hepatitis C virus [8]),EC50 (Hepatitis C virus [9]),SMILES,CC50 [1]
550 nM,71 nM,0.58 µM·h,160 nM,480 nM,–,–,–,–,C=CCNC(=O)C(=O)[C@H](CCC)NC(=O)[C@@H]1C[C@@H]2CN1C(=O)[C@H](C(C)(C)C)NC(=O)OCCCCCCc1cccc3c1CN(C3)C(=O)O2,> 50000 nM
520 nM,66 nM,–,–,–,–,–,–,–,CCC[C@H](NC(=O)[C@@H]1C[C@@H]2CN1C(=O)[C@H](C(C)(C)C)NC(=O)OCCCCCCc1cccc3c1CN(C3)C(=O)O2)C(=O)C(=O)NC(C)CC (stereo not given in full),> 50000 nM
1050 nM,78 nM,–,–,–,–,–,–,–,CCC[C@H](NC(=O)[C@@H]1C[C@@H]2CN1C(=O)[C@H](C(C)(C)C)NC(=O)OCCCCCCc1cccc3c1CN(C3)C(=O)O2)C(=O)C(=O)NC1CCCC1,> 50000 nM
–,35 nM,0.21 µM·h,130 nM,–,–,3.5%,200 nM,–,CC(C)(C)NC(=O)N[C@H](C(=O)N1C[C@H]2[C@@H]([C@H]1C(=O)NC(CC1CCC1)C(=O)C(N)=O)C2(C)C)C(C)(C)C (stereo not given in full) [BOCEPREVIR],> 50000 nM
